Published values gathered from unrelated publications.
Lines come from different studies, so protocols differ.
Cell line: NCI-H460
Observed: cell growth or viability

N.N.[Cl][Pt][Cl]
IC50: 19 µM

C1COCCN1.COc1ccc(/C=C\c2cc(I)c(OC)c(I)c2)cc1OP(=O)(O)O
GI50 (SRB; 48 h): 0.033 µg/mL

N.N.[Cl][Pt][Cl]
IC50 (MTT; 72 h): 3 µM

N.N.[Cl][Pt][Cl]
IC50 (24 h): 50.5 µM

COc1cc([C@@H]2c3cc4c(cc3[C@H](O)[C@H]3COC(=O)[C@H]23)OCO4)cc(OC)c1OC
EC50 (MTT; 72 h): 0.0002 µM

Cc1cccc(-n2ncc(Cl)c(Cl)c2=O)c1
IC50 (resazurin; 96 h): 1.5 µM

CN1C[C@H](C(=O)N[C@]2(C)O[C@@]3(O)[C@@H]4CCCN4C(=O)[C@H](Cc4ccccc4)N3C2=O)C=C2c3cccc4[nH]cc(c34)C[C@H]21
EC50 (MTT; 72 h): ~25 µM

C=C(C)[C@@H]1CC[C@]2(CO)CC[C@]3(C)[C@H](CC[C@@H]4[C@@]5(C)CC[C@H](O)C(C)(C)[C@@H]5CC[C@]43C)[C@@H]12
IC50 (48 h): 11.5 µM
